# According to ChEMBL document CHEMBL5154635, “Expedited Approach toward the Rational Design of Noncovalent SARS-CoV-2 Main Protease Inhibitors” (J Med Chem, 2022):
# Tests used:
# [1] = molecular target: T1, Replicase polyprotein 1ab (Severe acute respiratory syndrome coronavirus 2, UniProt P0DTD1); assay: Non-covalent inhibition of SARS-Cov-2 -Mpro incubated for 30 mins using FRET substrate measured for 1 hr by FRET-based enzymatic assay
# [2] = Cytotoxicity against African green monkey Vero E6 cells assessed as cell viability incubated for 5 days by neutral red uptake based microplate reader method; format: toxicity, Vero C1008; conditions: chlorocebus sabaeus, time 5 day
# How it was run: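 Vero E6 cells seeded and grown for 24 h, then washed. Serial compound dilutions added in serum-free medium for 5 days at 37 °C. Neutral red (40 μg/mL) taken up for 2–4 h, with absorbance read at 540 nm. CC50 from variable-slope dose-response fit.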
# SARS-CoV-2 = assay: Antiviral activity against SARS-Cov-2 USA-WA1/2020 isolate infected in African green monkey Vero E6 cells measured after 48 hrs of postinfection by immunofluorescence assay; format: functional, organism-based; conditions: Severe acute respiratory syndrome coronavirus 2, USA-WA1/2020, Vero C1008, 48 h
# [3] = Selectivity Index, ratio of CC50 for african green monkey vero E6 cells to EC50 for antiviral activity against SARS-Cov-2 USA-WA1/2020 isolate infected in African green monkey Vero E6 cells; format: toxicity, Vero C1008; conditions: read-out: Ratio CC50/EC50
# [4] = Non-covalent inhibition of SARS-Cov -Mpro incubated for 30 mins using FRET substrate measured for 1 hr by FRET-based enzymatic assay; set-up: species or system Severe acute respiratory syndrome-related coronavirus
# [5] = molecular target: T1, Replicase polyprotein 1ab; assay: Non-covalent inhibition of SARS-Cov-2 PLpro incubated for 30 mins using FRET substrate measured for 1 hr by FRET-based enzymatic assay
# [6] = molecular target: T2, Calpain-1 catalytic subunit (Homo sapiens, UniProt P07384); assay: Non-covalent inhibition of Calpain 1 (unknown origin) incubated for 1 hr by FRET-based enzymatic assay
# T2 sequence (P07384 whole entry): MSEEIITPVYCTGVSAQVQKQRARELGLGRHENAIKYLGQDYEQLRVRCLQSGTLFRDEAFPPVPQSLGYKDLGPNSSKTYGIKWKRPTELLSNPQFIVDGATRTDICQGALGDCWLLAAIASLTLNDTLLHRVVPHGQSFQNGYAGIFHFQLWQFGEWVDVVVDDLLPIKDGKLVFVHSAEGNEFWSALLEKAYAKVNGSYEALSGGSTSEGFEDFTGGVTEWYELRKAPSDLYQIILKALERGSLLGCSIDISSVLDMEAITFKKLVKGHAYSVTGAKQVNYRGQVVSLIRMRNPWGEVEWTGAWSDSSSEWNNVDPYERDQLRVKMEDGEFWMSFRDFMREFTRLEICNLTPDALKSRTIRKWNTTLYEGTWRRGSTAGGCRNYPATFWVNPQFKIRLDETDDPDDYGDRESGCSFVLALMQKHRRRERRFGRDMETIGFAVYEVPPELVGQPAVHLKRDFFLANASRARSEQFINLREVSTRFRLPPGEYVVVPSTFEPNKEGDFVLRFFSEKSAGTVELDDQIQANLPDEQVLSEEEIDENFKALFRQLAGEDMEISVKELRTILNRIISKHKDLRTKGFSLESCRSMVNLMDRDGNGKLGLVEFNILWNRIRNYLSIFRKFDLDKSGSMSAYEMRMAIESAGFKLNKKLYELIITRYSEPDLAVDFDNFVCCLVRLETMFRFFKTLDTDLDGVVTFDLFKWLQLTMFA
# How it was run: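 Calpain 1 in 50 mM HEPES, 50 mM NaCl, 10 mM DTT, 5 mM CaCl2, pH 7.5. Reaction started with N-succinyl-Leu-Leu-Val-Tyr-AMC (4 mM stock).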
# Procathepsin L [7] = molecular target: T3, Procathepsin L (Homo sapiens, UniProt P07711); assay: Non-covalent inhibition of Cathepsin L (unknown origin) incubated for 30 mins using FRET substrate measured for 1 hr by FRET-based enzymatic assay
# How it was run: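 Cathepsin L activated for 30 min at 30 °C in 20 mM sodium acetate, 1 mM EDTA, 5 mM DTT, pH 5.5. 300 pM enzyme preincubated with compound for 30 min at 30 °C.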
# [8] = molecular target: T1, Replicase polyprotein 1ab; assay: Stabilization in SARS-CoV-2 MPro assessed as binding constant incubated for 30 mins in presence of DTT by thermal shift binding assay
# How it was run: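 3 μM SARS-CoV-2 Mpro in Mpro reaction buffer with 4 mM DTT, incubated with varying compound concentrations for 30 min at 30 °C. SYPRO orange added and melt run from 20 to 90 °C at 0.05 °C/s. Tm plotted against concentration and fitted to one-site binding to give apparent Kd.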
# [9] = Covalent inhibition of MERS-CoV -Mpro incubated for 30 mins using FRET substrate measured for 1 hr by FRET-based enzymatic assay; set-up: species or system Middle East respiratory syndrome-related coronavirus
# [10] = Covalent inhibition of HCoV-OC43 -Mpro incubated for 30 mins using FRET substrate measured for 1 hr by FRET-based enzymatic assay; set-up: species or system unidentified human coronavirus
# [11] = Covalent inhibition of Enterovirus-A17 3Cpro incubated for 30 mins using FRET substrate measured for 1 hr by FRET-based enzymatic assay
# How it was run: (§1)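 Reaction started with the corresponding peptide FRET substrate (final 10 μM) and read at ex 360/em 460 nm at 30 °C for 1 h. Initial velocity taken by linear regression over the first 15 min.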
# [12] = Covalent inhibition of Enterovirus-D68 3Cpro incubated for 30 mins using FRET substrate measured for 1 hr by FRET-based enzymatic assay; how it was run: as §1
# [13] = Covalent inhibition of Enterovirus-A17 2Apro incubated for 30 mins using FRET substrate measured for 1 hr by FRET-based enzymatic assay; how it was run: as §1
# [14] = Covalent inhibition of Enterovirus-D68 2Apro incubated for 30 mins using FRET substrate measured for 1 hr by FRET-based enzymatic assay; how it was run: as §1
# [15] = molecular target: T2, Calpain-1 catalytic subunit; assay: Covalent inhibition of Calpain 1 (unknown origin) incubated for 1 hr by FRET-based enzymatic assay
# How it was run: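 Calpain 1 in buffer of 50 mM HEPES, 50 mM NaCl, 10 mM DTT and 5 mM CaCl2 (pH 7.5), with test compound at serial concentrations. The reaction is started with N-succinyl-Leu-Leu-Val-Tyr-AMC (4 mM stock). Fluorescence (ex 360, em 460 nm) is read for 1 h at 30 °C.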
# Procathepsin L [16] = molecular target: T3, Procathepsin L; assay: Covalent inhibition of Cathepsin L (unknown origin) incubated for 30 mins using FRET substrate measured for 1 hr by FRET-based enzymatic assay
# [17] = Covalent inhibition of SARS-Cov -Mpro incubated for 30 mins using FRET substrate measured for 1 hr by FRET-based enzymatic assay; set-up: species or system Severe acute respiratory syndrome-related coronavirus
# T3 sequence (P07711 whole entry): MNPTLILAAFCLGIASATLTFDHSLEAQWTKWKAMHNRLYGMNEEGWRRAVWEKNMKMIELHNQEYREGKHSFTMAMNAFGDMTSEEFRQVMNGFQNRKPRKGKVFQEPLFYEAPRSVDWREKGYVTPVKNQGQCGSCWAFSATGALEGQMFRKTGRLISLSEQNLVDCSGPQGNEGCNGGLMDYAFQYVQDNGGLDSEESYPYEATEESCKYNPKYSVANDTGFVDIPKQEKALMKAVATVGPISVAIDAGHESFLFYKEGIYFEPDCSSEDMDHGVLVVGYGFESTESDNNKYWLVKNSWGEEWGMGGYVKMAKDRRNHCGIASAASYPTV
SMILES,IC50 [1],CC50 at 120 h [2],other results
C[C@H](NC(=O)C(c1cccnc1)N(C(=O)c1ccco1)c1ccc(-c2cccs2)cc1)c1ccccc1 (some centres undefined),0.56 µM,89.6 µM,–
Cc1cccc(C)c1NC(=O)C(c1cccnc1)N(C(=O)c1ccco1)c1ccc(C(C)(C)C)cc1 (centres undefined),> 20 µM,–,–
C[C@H](NC(=O)C(c1cnccn1)N(C(=O)c1ccco1)c1ccc(-c2ccccc2)cc1)c1ccccc1 (some centres undefined),–,> 200 µM,EC50 (SARS-CoV-2): 0.82 µM; selectivity ratio [3]: > 244
O=C(NCCCc1ccccc1)C(c1cccnc1)N(C(=O)c1ccco1)c1ccc(-c2ccccc2)cc1 (centres undefined),–,> 200 µM,EC50 (SARS-CoV-2): 2.04 µM; selectivity ratio [3]: > 98
CC(C)(C)NC(=O)C(c1cccnc1)N(C(=O)c1ccco1)c1ccc(C(C)(C)C)cc1 (centres undefined),–,> 125 µM,EC50 (SARS-CoV-2): > 20 µM
C[C@H](NC(=O)C(c1cccnc1)N(C(=O)c1ccco1)c1ccc([Si](C)(C)C)cc1)c1ccccc1 (some centres undefined),–,19.4 µM,–
CC(C)(C)NC(=O)C(c1cnccn1)N(C(=O)c1ccco1)c1ccc(C(C)(C)C)cc1 (centres undefined),–,138 µM,–
O=C(NCC(c1ccccc1)c1ccccc1)C(c1cccnc1)N(C(=O)c1ccco1)c1ccc(-c2ccccc2)cc1 (centres undefined),–,> 200 µM,–
C[C@H](NC(=O)C(c1cccnc1)N(C(=O)c1ccco1)c1ccc(C2CCCCC2)cc1)c1ccccc1 (some centres undefined),–,9.61 µM,–
C[C@H](NC(=O)C(c1cccnc1)N(C(=O)c1c[nH]cn1)c1ccc(-c2ccccc2)cc1)c1ccccc1 (some centres undefined),–,129 µM,EC50 (SARS-CoV-2): 13.1 µM; selectivity ratio [3]: 9.9
C[C@H](NC(=O)[C@H](c1cccnc1)N(C(=O)c1ccco1)c1ccc(-c2ccccc2)cc1)c1ccccc1,> 20 µM,–,–
C[C@H](NC(=O)C(c1cccnc1)N(C(=O)c1ccco1)c1ccc(-c2ccco2)cc1)c1ccccc1 (some centres undefined),–,56.4 µM,–
O=C(NC1CCCCC1)C(c1cccnc1)N(C(=O)c1ccco1)c1ccc(-c2ccccc2)cc1 (centres undefined),–,53.5 µM,–
CC(C)(C)c1ccc(N(C(=O)c2ccco2)C(C(=O)NC2CCCCC2)c2cccnc2)cc1 (centres undefined),2.39 µM,18.2 µM,–
CC(C)(C)NC(=O)C(c1c[nH]cn1)N(C(=O)c1ccco1)c1ccc(C(C)(C)C)cc1 (centres undefined),> 20 µM,–,–
C[C@H](NC(=O)C(c1cccnc1)N(C(=O)c1ccco1)c1ccc(-n2cccc2)cc1)c1ccccc1 (some centres undefined),–,> 200 µM,EC50 (SARS-CoV-2): 1.73 µM; selectivity ratio [3]: > 116

SMILES,IC50 [1],CC50 at 120 h [2],other results
C[C@H](NC(=O)C(c1cnccn1)N(C(=O)c1c[nH]cn1)c1ccc(-c2ccccc2)cc1)c1ccccc1 (some centres undefined),–,148 µM,EC50 (SARS-CoV-2): 4.54 µM; selectivity ratio [3]: 32.6
CC(C)(C)c1ccc(N(C(=O)c2ccco2)C(C(=O)NC2CCCC2)c2cccnc2)cc1 (centres undefined),–,101 µM,–
O=C(NC1CC1)C(c1cccnc1)N(C(=O)c1ccco1)c1ccc(-c2ccccc2)cc1 (centres undefined),12.1 µM,–,–
C[C@H](NC(=O)C(c1cccnc1)N(C(=O)c1ccco1)c1ccc(-c2ccccn2)cc1)c1ccccc1 (some centres undefined),–,236 µM,–
O=C(NC1CCCC1)C(c1cccnc1)N(C(=O)c1ccco1)c1ccc(-c2ccccc2)cc1 (centres undefined),4.1 µM,> 200 µM,–
C[C@H](NC(=O)C(c1cccnc1)N(C(=O)c1ccno1)c1ccc(C2CCCCC2)cc1)c1ccccc1 (some centres undefined),–,17.5 µM,–
C[C@H](NC(=O)[C@@H](c1cccnc1)N(C(=O)c1ccco1)c1ccc(-c2ccccc2)cc1)c1ccccc1,0.2 µM,> 100 µM,IC50 [4]: 0.27 µM; IC50 [5]: > 60 µM; IC50 [6]: 6 µM; IC50 (Procathepsin L [7]): 10.5 µM; Kd [8]: 9.43 µM
C[C@H](NC(=O)C(c1cccnc1)N(C(=O)c1ccco1)c1ccc(-c2ccccc2)cc1)c1ccccc1 (some centres undefined),0.66 µM,> 200 µM,EC50 (SARS-CoV-2): 1.61 µM
CC(C)(C)NC(=O)C(c1cncnc1)N(C(=O)c1ccco1)c1ccc(C(C)(C)C)cc1 (centres undefined),> 20 µM,–,–
C[C@H](NC(=O)C(c1cccnc1)N(C(=O)c1cnco1)c1ccc(-c2ccccc2)cc1)c1ccccc1 (some centres undefined),–,67 µM,–
C[C@H](NC(=O)C(c1cccnc1)N(C(=O)c1ccno1)c1ccc(-c2ccccc2)cc1)c1ccccc1 (some centres undefined),–,> 200 µM,–
CC(C)(C)c1ccc(N(C(=O)c2ccco2)C(C(=O)NC2CC2)c2cccnc2)cc1 (centres undefined),–,52.8 µM,–
CC(C)(C)CC(C)(C)NC(=O)C(c1cccnc1)N(C(=O)c1ccco1)c1ccc(C(C)(C)C)cc1 (centres undefined),> 20 µM,–,–
CC(C)(C)CC(C)(C)NC(=O)C(c1cccnc1)N(C(=O)c1ccco1)c1ccc(-c2ccccc2)cc1 (centres undefined),2.14 µM,148 µM,–
Cc1ccc(S(=O)(=O)CNC(=O)C(c2cccnc2)N(C(=O)c2ccco2)c2ccc(C(C)(C)C)cc2)cc1 (centres undefined),> 20 µM,–,–
CC(C)C[C@H](NC(=O)OCc1ccccc1)C(=O)N[C@@H](C[C@@H]1CCNC1=O)C(O)S(=O)(=O)O (some centres undefined),–,–,EC50 (SARS-CoV-2): 1.51 µM; IC50 [9]: ≤ 0.16 µM; IC50 [10]: ≤ 0.16 µM; IC50 [11]: ≤ 0.16 µM; IC50 [12]: ≤ 0.16 µM; IC50 [13]: > 50 µM; IC50 [14]: > 50 µM; IC50 [15]: ≤ 0.074 µM; IC50 (Procathepsin L [16]): ≤ 0.074 µM; IC50 [17]: ≤ 0.16 µM
